HCT116 bCat-KO = beta-catenin-lacking colon tumor cell growth suppression; actives 1.5% (n = 140,000); HCT116 beta-catenin knockout viability, CellTiter-Glo, 60 h; stronger effect = lower value; AID 818; viability, % at 10 µM;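 active = viability at or under a set limit, the compound median less 4 SD, cut at about 6% in these data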;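 also: 0% = Hyamine 1622 control at 20 µM and 100% = untreated cell control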
H69AR inhibit = blocks growth of human H69AR lung tumor cells; H69AR lung tumor viability, ATP luminescence, 72 h; stronger effect = lower value; viability, % at 10 µM; actives 6% (n = 85,000);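 active = viability at or below 40%; inactive = viability above 40%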;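 also: multidrug resistant small cell line overexpressing MRP-1 efflux transporter; 100% = mean luminescence of untreated control wells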
Lung fibro prol = blocks proliferation of human lung fibroblasts | LL 47 human lung fibroblast viability, ATP luminescence; stronger effect = lower value | viability, % at 10 µM | actives 1.1% (n = 85,000);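 active = viability at or below 50% in the single dose screen; inactive = viability above 50%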;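 also: compound exposure lasted 72 h before the ATP readout; 100% = median luminescence of untreated cell-only wells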
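Material: Human LL 47 lung fibroblast cells | Input: 1,150 cells/well | Buffer or medium: IMEM plus 15% FBS | Compound dosing: 0.1% DMSO in all compound wells | Times: Overnight cell rest, 72 h compound treatment at 37 °C | Signal: CellTiter-Glo luminescence measuring cellular ATP | Measure: % viability versus median cells-only luminescence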
HUVEC prolif 384 = blocks proliferation of human endothelial cells; HUVEC proliferation, CellTiter-Glo luminescence, 72 h; stronger effect = lower value; viability, % at 10 µM (by protocol); actives 1.1% (n = 86,000);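 active = viability at or below 30%; inactive = viability above 30%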;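 also: 100% = median luminescence of DMSO-only cell control wells on each plate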
PTEN del growth = growth suppressors of cells with PTEN tumor suppressor deletion | HCT116 PTEN-null viability, CellTiter-Glo, 60 h; stronger effect = lower value | viability, % at 10 µM | actives 1.2% (n = 140,000);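 active = viability at or below a set limit, 4 SD under the median of all tested compounds, cut at about 3.7% in these data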;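 also: PTEN knockout HCT116 line with beta catenin targeted HCT116 as companion control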
An asterisk follows results filed as active; · = not tested or not shown. The entries come from a sample that favours hits as a whole.

SMILES | HCT116 bCat-KO | H69AR inhibit | Lung fibro prol | HUVEC prolif 384 | PTEN del growth
C=CCn1c(O)c(C(C)=Nc2ccc(N(CC)CC)cc2)c(=O)[nH]c1=O | 36 | 20* | 66 | 70 | 28
CCCCn1c(N)c(C(=O)NCc2cccs2)c2nc3ccccc3nc21 | 18 | 35* | 71 | 71 | 16
CCN(CC)c1ccc(N=Cc2c(O)n(-c3ccccc3C)c(=O)[nH]c2=O)cc1 | 64 | 55 | 93 | 83 | 66
COc1ccccc1-n1c(O)c(C=Nc2c(C)n(C)n(-c3ccccc3)c2=O)c(=O)[nH]c1=O | 100 | 102 | 95 | 87 | 105
Cc1ccc(N2C(=O)/C(=C/c3ccc(CN(CCC#N)S(C)(=O)=O)o3)C(=O)NC2=S)cc1 | 103 | · | · | · | 100
Cn1c(O)c(C=NC2CC3CCC2(C)C3(C)C)c(=O)[nH]c1=O (configuration not stated) | 84 | 86 | 98 | 97 | 91
C[C@H]1CCCC(=O)CCC/C=C/c2cc(O)cc(O)c2C(=O)O1 | 65 | 36* | 106 | 52 | 66
CCCCSP1(=S)NCCCO1 (configuration not stated) | 71 | 95 | 104 | 101 | 83
COc1ccc(/C=C2/C(=O)NC(=S)N(C3CC3)C2=O)cc1CN1C(=O)c2ccccc2C1=O | 91 | · | · | · | 101
C[C@@H]1O[C@@H](O[C@H]2C[C@@H](O)[C@]3(CO)[C@H]4[C@H](O)C[C@]5(C)[C@@H](C6=CC(=O)OC6)CC[C@]5(O)[C@@H]4CC[C@]3(O)C2)[C@H](O)[C@H](O)[C@H]1O | 5.7* | · | · | · | 4
CN1CCC(N(C)c2nc(-c3ccc([N+](=O)[O-])cc3)nc3ccccc23)CC1 | 1.5* | · | · | · | 1.5*
COc1cccc(/C=C2\N=C(c3cncc(Br)c3)OC2=O)c1 | 99 | · | · | · | 104
CC12CCC(=O)C=C1CCC1C2CCC2(C)C(O)CCC12 (configuration not stated) | 88 | 97 | 98 | 29* | 93
Cc1nn(Cc2ccccc2Cl)c(C)c1C(=O)OCC(=O)N1CC(C)OC(C)C1 (configuration not stated) | 87 | · | · | · | 93
CN(C)c1ccc(N=Cc2c(O)n(CCC3=CCCCC3)c(=O)[nH]c2=O)cc1 | 89 | 10* | 99 | 65 | 91
CC(C)OP(=O)(OC(C)C)C(O)c1ccccc1F (configuration not stated) | 97 | · | · | · | 88
Cc1c2ccncc2c(C)c2c1[nH]c1ccccc12 | 1.3* | · | · | · | 0.9*
Cc1ccc(CCN2CC(C(=O)N3CCC4(CC3)OCCO4)CC2=O)cc1 (configuration not stated) | 110 | 97 | 102 | 98 | 98
